Cav32 inh: human Cav3.2 channel inhibition, primary screen; O95180; Cav3.2-expressing cells, Fluo-4 calcium fluorescence FDSS; active compounds read low; B-score at 10 µM; 100,000 compounds, 4% hits; AID 449739;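 active = single-dose well whose peak fluorescence ratio is a statistical outlier from its plate by either plate-standardised score or position-corrected B-score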
PostGolgi yeast: growth inhibition of a yeast mutant, post-Golgi transport screen; inhibition, % at 10 µM; 98,000 compounds, 0.9% hits; post-Golgi transport phenotypic cell assay; AID 739;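 note: yeast cells grown in 1536-well plates; yeast grown about 18 h at 30C before absorbance read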
tolC growth inh: growth inhibitors of E. coli BW25113 tolC mutant. AID 573. OD615. growth inhibition, % at 10 µM (by protocol). 65,000 compounds, 2.2% hits;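 active = growth inhibition at or above a cutoff equal to the mean over every tested compound plus 3 SD, cut at about 60% in these data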;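 note: growth measured after 20 h incubation at 37 °C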
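Test system – E. coli BW25113 ΔtolC::kan, tolC deletion mutant strain · Detection – OD at 615 nm · Buffer or medium – LB with kanamycin 50 µg/mL · Times – 20 h compound exposure of bacteria at 37 °C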
PostGolgi ctrl: inhibits growth of the yeast control strain. efflux-deficient yeast background strain, growth absorbance A615, 16 h. inhibition, % at 10 µM. 98,000 compounds, 5% hits
PTK2B oligo ant: Pyk2 (human) oligomerization antagonism; Q14289; AID 1347419; 99,000 compounds, 0.83% hits; Q293 cells, Pyk2 FERM NanoBiT luminescence; active compounds read low; z-score (the deposit names both 25 µM and 10 µM);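 active = Z-score of -3 or lower, scaled per plate to the spread of control and sample wells; inactive = z-score above -3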;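 note: negative z-score means lost luminescence so less FERM oligomerization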
E coli WT exp: growth inhibitors of E. coli BW25113 wild type | OD600 absorbance | growth inhibition, % at 100 µM | 98,000 compounds, 0.15% hits | AID 710;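 active = growth inhibition above about 50% at one test dose, limit read from the data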;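 note: growth measured after 20 h incubation at 37 °C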
An asterisk follows results filed as active; . = no result given. A selection: hits, their analogues and other compounds. The true share with any hit is near 8.7%. Cut-off read from the data, not from the text of the source, unless noted: active = inhibition above about 30%; inactive = the rest.

SMILES | Cav32 inh | PostGolgi yeast | tolC growth inh | PostGolgi ctrl | PTK2B oligo ant | E coli WT exp
CCOc1ccccc1NC(=O)c1ccccc1-c1nc(-c2ccccc2OC)no1 | -4.7* | -12 | 4 | 24 | -1.5 | -9
CCN(C(=O)COC(=O)C(Cc1ccccc1)N1C(=O)c2ccccc2C1=O)C1CCS(=O)(=O)C1 (configuration not stated) | -1.9 | 16 | 12 | 0 | -0.29 | 2
O=C(Nc1cccc(O)c1)c1ccc(Br)c(S(=O)(=O)N2CCCCC2)c1 | -0.41 | -2 | -6 | -7 | -2.2 | -18
CCCC(C(=O)NCc1ccco1)N(C(=O)CNS(=O)(=O)c1ccccc1)c1ccccc1OC (configuration not stated) | -5.4* | -15 | . | 2 | -0.2 | 1
COc1ccccc1-n1c(SCC(=O)NC2CCCC2)nc2cccnc21 | -0.029 | 4 | 5 | 1 | -0.49 | -4
Cc1ccc(-c2nc3ccccc3s2)cc1S(=O)(=O)N1CCOCC1 | -0.11 | -7 | . | 34* | -2.5 | -2
COc1cccc(NC(=O)CSc2nc3ccccc3cc2Cc2ccccc2)c1 | -4* | 17 | . | 18 | 0.94 | -26
CCOC(=O)C1=C(CN2c3ccccc3CC2C)NC(=O)NC1c1ccccc1 (configuration not stated) | -7.8* | 1 | . | 33* | -0.47 | -17
N#CCCn1nc(-c2ccccc2)cc1-n1c(C(F)(F)F)nc2ccccc21 | -3.4* | -3 | 9 | 16 | -0.7 | -12
COc1cccc(-n2nnnc2SCC(=O)NC2CCCC2)c1 | 1.1 | -2 | . | 9 | 0.1 | 7
CC1=NN(C(=O)c2csc(C(C)C)c2)C(O)(C(F)(F)F)C1 (configuration not stated) | . | . | . | . | -0.4 | .
CN1C(=O)OC(C)(CCc2ccccc2)C1(C)O (configuration not stated) | -1 | -3 | 10 | 3 | 1 | -1
COC(=O)c1cn(C(=O)c2cccs2)c2ccccc12 | -1 | -2 | 6 | 11 | -0.44 | 9
CCCCNC(=O)c1cn(C)c2ccc(S(=O)(=O)N3CCOCC3)cc2c1=O | . | . | -3 | . | . | .
CCOC(=O)c1c(C)c(C(=O)N2CCCCCC2)c(C)n1CC | 0.23 | 3 | 2 | 1 | -0.52 | 10
CC(C)(C)S(=O)(=O)c1cnc2c(-c3ccc(F)cc3)cnn2c1N | 0.83 | -4 | . | -5 | 0.25 | -5
Cc1ccc(CN(CC(=O)N/N=C/c2ccccc2[N+](=O)[O-])S(=O)(=O)c2ccc(C)cc2)cc1 | -4* | 4 | . | 11 | -1.4 | -14
Oc1ccc(/C=N/NC2=NCCCCC2)cc1 | 0.91 | -6 | . | 7 | 0.13 | -1
CCCOc1cc(C)c(S(=O)(=O)NCCOC)cc1C | -0.14 | -2 | 11 | 12 | -0.05 | -2
CCCC(C)C(=O)Nc1nc(C)c(-c2csc(Nc3ccc(Cl)cc3)n2)s1 (configuration not stated) | -1.2 | 0 | . | 34* | . | -2
O=c1c2ccccc2nnn1CSc1nnc(COc2ccc(Cl)cc2)n1Cc1ccco1 | -0.81 | 103* | 8 | 82* | -0.67 | -2
Cc1ccc(-c2nc3ccccc3[nH]2)cc1NC(=O)/C=C/c1ccco1 | -2.2 | -9 | . | -5 | -0.9 | -10
O=C(/C=C/c1ccccc1)CC(O)(c1ccccc1)C(F)(F)F (configuration not stated) | -3.1 | 6 | . | 70* | -2.6 | 8
COc1cc2c(cc1OC)C(=NCCC(=O)O)NC(C)(C)C2 | . | . | -21 | . | . | .
C=C(C)C1CCC(C)=C1COC(=O)Nc1ccccc1 (configuration not stated) | -3.8 | 3 | 78* | 24 | 0.21 | -13
SMILES | Cav32 inh | PostGolgi yeast | tolC growth inh | PostGolgi ctrl | PTK2B oligo ant | E coli WT exp
Cc1ccccc1N=C1NC(=O)CC(c2ccccc2)S1 (configuration not stated) | -2.8 | 8 | . | 13 | 0.24 | -6
COc1cc(/C=N/NC(=S)Nc2cccc(Cl)c2C)ccc1OCC(=O)N1CC(C)OC(C)C1 (configuration not stated) | . | . | . | . | -1.4 | .
Nc1ncc(-c2nnnn2-c2ccc(Cl)cc2)c(-c2ccc(Cl)cc2)n1 | -0.079 | -10 | . | 36* | -0.45 | -9
CSc1ccccc1C(=O)NCc1ccc2c(c1)OCO2 | 0.33 | -8 | 0 | -3 | 0.69 | 1
CCC(C)c1nc2ccsc2c(N2CCOC2=O)c1-c1ccccc1 (configuration not stated) | -1.5 | . | . | . | . | .
CCOC(=O)Cc1csc(SCC(=O)Nc2cc(Cl)ccc2Oc2ccccc2)n1 | -5.6* | 4 | . | 11 | -0.14 | -7
CC(C)c1ccc(CN2CC(C(=O)O)CC2=O)cc1 (configuration not stated) | 0.15 | -1 | . | -4 | -0.13 | -13
CCOC(=O)N1CCC(n2c(SCC(=O)NCCC3=CCCCC3)nc3ccccc3c2=O)CC1 | -5.1* | -14 | 32 | 17 | -1.1 | -23
Cc1ccc(N2CCN(C(=O)c3ccccc3Br)CC2)c(C)c1 | -3.9 | 1 | 40 | 37* | -0.23 | -2

Assay outcomes: PubChem BioAssay, several laboratories
